Measurements published in ChEMBL document CHEMBL3414552, “Design and structure activity relationship of tumor-homing histone deacetylase inhibitors conjugated to folic and pteroic acids” (Eur J Med Chem, 2015).
pIC50: −log10 of the molar value. Activity calls are given as the source filed them. The calls are words filed in the database; no cut-off is given here.

Legend:
Histone deacetylase 1 [1] = target: T1, Histone deacetylase 1 (Homo sapiens, UniProt Q13547); assay: Inhibition of His-tagged HDAC1 (unknown origin) expressed in Escherichia coli BL21(DE3) at 10 uM after 60 mins by MALDI mass spectrometry
T1 sequence (Q13547 whole entry): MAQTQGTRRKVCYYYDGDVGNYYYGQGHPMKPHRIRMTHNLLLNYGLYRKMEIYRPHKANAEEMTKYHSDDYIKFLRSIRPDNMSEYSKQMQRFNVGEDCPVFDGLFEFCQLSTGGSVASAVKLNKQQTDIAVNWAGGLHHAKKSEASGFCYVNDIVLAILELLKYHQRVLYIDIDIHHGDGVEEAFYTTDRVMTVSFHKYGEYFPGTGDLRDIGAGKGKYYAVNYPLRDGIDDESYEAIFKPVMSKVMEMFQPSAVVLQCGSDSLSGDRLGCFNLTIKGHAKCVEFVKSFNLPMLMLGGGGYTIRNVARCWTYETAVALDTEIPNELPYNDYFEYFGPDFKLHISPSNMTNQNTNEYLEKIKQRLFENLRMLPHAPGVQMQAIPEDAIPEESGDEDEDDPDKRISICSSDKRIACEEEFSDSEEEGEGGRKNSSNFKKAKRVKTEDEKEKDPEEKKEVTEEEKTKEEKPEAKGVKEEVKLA
Outline: (§1)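 Enzyme (250 nM) was incubated with inhibitor for 60 min at 37 °C in Tris-HCl pH 8.0 buffer containing NaCl, KCl, MgCl2 and BSA. Substrates were GRK(ac)FGC for HDAC1/HDAC8 and GRK(ac)YGC for HDAC6. Reactions were TSA-quenched, immobilized on maleimide SAMs and read by MALDI (SAMDI); deacetylation was taken as the product fraction.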

[2] = target: T2, Protein deacetylase HDAC6 (Homo sapiens, UniProt Q9UBN7); assay: Inhibition of HDAC6 (unknown origin) after 60 mins by MALDI mass spectrometry
T2 sequence (Q9UBN7 whole entry): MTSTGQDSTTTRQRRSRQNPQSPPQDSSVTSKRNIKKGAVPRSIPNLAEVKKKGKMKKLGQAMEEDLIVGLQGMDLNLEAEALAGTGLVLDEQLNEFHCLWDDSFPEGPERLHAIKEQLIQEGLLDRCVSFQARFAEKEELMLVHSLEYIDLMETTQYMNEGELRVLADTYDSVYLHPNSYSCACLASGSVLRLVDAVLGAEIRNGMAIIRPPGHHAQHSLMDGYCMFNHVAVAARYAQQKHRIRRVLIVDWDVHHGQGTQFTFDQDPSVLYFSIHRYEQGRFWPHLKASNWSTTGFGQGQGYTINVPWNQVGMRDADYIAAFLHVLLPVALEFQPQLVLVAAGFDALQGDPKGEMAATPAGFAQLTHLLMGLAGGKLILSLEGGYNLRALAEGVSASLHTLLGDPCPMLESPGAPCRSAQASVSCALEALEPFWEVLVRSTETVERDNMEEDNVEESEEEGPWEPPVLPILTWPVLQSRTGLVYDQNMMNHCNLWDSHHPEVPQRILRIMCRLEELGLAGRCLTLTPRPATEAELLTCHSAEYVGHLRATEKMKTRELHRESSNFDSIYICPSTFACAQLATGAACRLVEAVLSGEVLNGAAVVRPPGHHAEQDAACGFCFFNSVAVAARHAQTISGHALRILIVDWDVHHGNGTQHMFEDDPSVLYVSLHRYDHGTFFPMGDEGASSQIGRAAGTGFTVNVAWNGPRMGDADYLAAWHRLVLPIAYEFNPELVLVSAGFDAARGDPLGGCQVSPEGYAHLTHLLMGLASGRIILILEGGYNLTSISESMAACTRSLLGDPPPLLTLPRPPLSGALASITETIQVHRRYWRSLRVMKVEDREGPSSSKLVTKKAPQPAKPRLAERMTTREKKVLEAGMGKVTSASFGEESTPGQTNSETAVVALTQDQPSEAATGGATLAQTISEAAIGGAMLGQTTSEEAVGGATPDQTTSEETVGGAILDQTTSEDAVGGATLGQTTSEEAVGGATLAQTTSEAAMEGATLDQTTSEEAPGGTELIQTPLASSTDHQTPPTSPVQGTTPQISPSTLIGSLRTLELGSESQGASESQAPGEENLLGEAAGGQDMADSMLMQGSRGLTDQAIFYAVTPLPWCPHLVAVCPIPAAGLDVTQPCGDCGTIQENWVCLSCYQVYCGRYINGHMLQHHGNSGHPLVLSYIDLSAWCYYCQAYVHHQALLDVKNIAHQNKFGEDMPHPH

KB [3] = assay: Cytotoxicity against human KB cells at 100 uM after 72 hrs by MTS assay; format: functional
Outline: (§2)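 Cells kept in folate-free RPMI with 10% FBS and 1% pen/strep (KB, HeLa) or DMEM with 10% FBS and 1% pen/strep (A549). For the assay, cells were plated in folate-free RPMI for 24 h, then drug-treated for 72 h at 0.1% DMSO. Viability was read by MTS. Mean ± SD from at least 2 independent triplicate experiments.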

[4] = target: T3, Histone deacetylase 8 (Homo sapiens) (UniProt Q9BY41); assay: Inhibition of His-tagged HDAC8 (unknown origin) expressed in Escherichia coli BL21(DE3) at 10 uM after 60 mins by MALDI mass spectrometry; outline: as §1
T3 sequence (whole entry): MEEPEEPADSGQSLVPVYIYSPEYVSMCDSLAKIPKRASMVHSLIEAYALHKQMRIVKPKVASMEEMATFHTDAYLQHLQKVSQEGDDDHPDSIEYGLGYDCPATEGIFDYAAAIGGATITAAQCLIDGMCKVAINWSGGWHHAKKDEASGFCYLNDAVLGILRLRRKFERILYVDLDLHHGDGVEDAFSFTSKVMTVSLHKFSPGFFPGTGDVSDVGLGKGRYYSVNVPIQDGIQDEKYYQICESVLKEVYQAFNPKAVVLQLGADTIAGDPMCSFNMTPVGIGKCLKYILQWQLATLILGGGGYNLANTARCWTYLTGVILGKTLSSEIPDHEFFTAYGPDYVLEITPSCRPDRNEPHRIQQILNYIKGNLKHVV

HeLa [5] = assay: Cytotoxicity against human HeLa cells at 100 uM after 72 hrs by MTS assay; format: functional; outline: as §2
[6] = target: T4, Protein deacetylase HDAC6 (Homo sapiens) (UniProt Q9UBN7); assay: Inhibition of His-tagged HDAC6 (unknown origin) expressed in Escherichia coli BL21(DE3) at 10 uM after 60 mins by MALDI mass spectrometry; outline: as §1
T4 sequence (whole entry): T2 sequence (Q9UBN7 whole entry)

Histone deacetylase 1 [7] = target: T1, Histone deacetylase 1; assay: Inhibition of HDAC1 (unknown origin) after 60 mins by MALDI mass spectrometry
KB [8] = assay: Cytotoxicity against human KB cells after 72 hrs by MTS assay; format: functional, cell-based
[9] = target: T4, Protein deacetylase HDAC6 (Homo sapiens); assay: Inhibition of HDAC6 in human KB cells assessed as increase in tubulin acetylation at 100 uM after 4 hrs by Western blotting analysis; format: cell-based
Outline: (§3)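 KB cells were plated for 24 h, then compound-treated for 4 h (tubulin acetylation) or 24 h (histone H4 acetylation). Cells were PBS-washed and lysed in CelLytic M with protease inhibitor cocktail. Protein was Bradford-quantified and equal amounts were resolved by SDS-PAGE at 100 V. Detection used IRDye680 and IRDye800 secondary antibodies.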

Homo sapiens [10] = species: Homo sapiens; assay: Selectivity ratio of IC50 for His-tagged HDAC8 (unknown origin) to IC50 for His-tagged HDAC6 (unknown origin); outline: as §1
Homo sapiens [11] = species: Homo sapiens; assay: Selectivity ratio of IC50 for His-tagged HDAC1 (unknown origin) to IC50 for His-tagged HDAC6 (unknown origin); outline: as §1
Histone deacetylase 8 = target: T5, Histone deacetylase 8 (Homo sapiens, UniProt Q9BY41); assay: Inhibition of His-tagged HDAC8 (unknown origin) expressed in Escherichia coli BL21(DE3) after 60 mins by MALDI mass spectrometry
T5 sequence (Q9BY41 whole entry): T3 sequence (whole entry)

A549 = assay: Cytotoxicity against human A549 cells at 100 uM after 72 hrs by MTS assay; format: functional; conditions: A549, 72 h; outline: as §2
[12] = target: T4, Protein deacetylase HDAC6 (Homo sapiens); assay: Inhibition of HDAC6 in human KB cells assessed as increase in tubulin acetylation at >= IC50 after 4 hrs by Western blotting analysis; format: cell-based; outline: as §3
KB [13] = assay: Cytotoxicity against human KB cells at 25 uM after 72 hrs by MTS assay in presence of folic acid
HeLa [14] = assay: Cytotoxicity against human HeLa cells after 72 hrs by MTS assay; format: functional, cell-based

| SMILES | pIC50 [2] | inhibition at 100 µM (KB [3]) | inhibition [4] | inhibition at 100 µM (HeLa [5]) | pIC50 (Histone deacetylase 1 [7]) | pIC50 (Histone deacetylase 8) | also measured |
| --- | --- | --- | --- | --- | --- | --- | --- |
| Nc1nc2ncc(CNc3ccc(C(=O)NCCCC(=O)NO)cc3)nc2c(=O)[nH]1 | 5.84 | < 20% | 25% | < 20% | – | – | inhibition (Histone deacetylase 1 [1]): 22.1% |
| Nc1nc2ncc(CNc3ccc(C(=O)N[C@@H](CCC(=O)NCCCC(=O)Nc4cc(-c5cccs5)ccc4N)C(=O)O)cc3)nc2c(=O)[nH]1 | – | – | 23% | – | 5.53 | – | inhibition [6]: 22.8% |
| Nc1nc2ncc(CNc3ccc(C(=O)N[C@@H](CCC(=O)NCCCCCCCCC(=O)Nc4cc(-c5cccs5)ccc4N)C(=O)O)cc3)nc2c(=O)[nH]1 | – | – | < 20% | – | 6.51 | – | inhibition [6]: < 20% |
| CC(=O)Nc1ccc(C(=O)Nc2cc(-c3cccs3)ccc2N)cc1 | – | – | – | – | – | – | pIC50 (KB [8]): 5.28 |
| Nc1nc2ncc(CNc3ccc(C(=O)NO)cc3)nc2c(=O)[nH]1 | 7.75 | – | – | – | 5.62 | 6.24 | Activity [9]: Active; Ratio IC50 (Homo sapiens [10]): 32; Ratio IC50 (Homo sapiens [11]): 130 |
| Nc1nc2ncc(CNc3ccc(C(=O)N[C@@H](CCC(=O)NO)C(=O)O)cc3)nc2c(=O)[nH]1 | – | – | < 20% | – | – | – | inhibition (Histone deacetylase 1 [1]): < 20%; inhibition [6]: < 20% |
| Nc1nc2ncc(CNc3ccc(C(=O)NCCCCCCC(=O)NO)cc3)nc2c(=O)[nH]1 | 7.91 | – | – | 34% | 7.63 | 5.97 | inhibition at 100 µM (A549): < 20%; Activity [12]: Active; pIC50 (KB [8]): 4.27 |
| Nc1nc2ncc(CNc3ccc(C(=O)N[C@@H](CCC(=O)NCCCC(=O)NO)C(=O)O)cc3)nc2c(=O)[nH]1 | 5.09 | – | 40% | – | – | – | inhibition (Histone deacetylase 1 [1]): < 20% |
| Nc1nc2ncc(CNc3ccc(C(=O)NCCCCCC(=O)NO)cc3)nc2c(=O)[nH]1 | 7.36 | 25% | 41% | < 20% | 7.10 | – | – |
| Nc1nc2ncc(CNc3ccc(C(=O)N[C@@H](CCC(=O)NCCCCCCCC(=O)NO)C(=O)O)cc3)nc2c(=O)[nH]1 | 6.71 | < 20% | – | < 20% | 5.74 | 5.63 | – |
| Nc1nc2ncc(CNc3ccc(C(=O)NCCCCCCCC(=O)NO)cc3)nc2c(=O)[nH]1 | 7.26 | – | – | – | 7.79 | 5.03 | Activity (KB [13]): inactive; pIC50 (HeLa [14]): 4.25; inhibition at 100 µM (A549): < 20%; Activity [12]: Active; pIC50 (KB [8]): 4.52 |
| Nc1nc2ncc(CNc3ccc(C(=O)NCCCCC(=O)NO)cc3)nc2c(=O)[nH]1 | 6.67 | < 20% | 39% | < 20% | 5.21 | – | – |
| Nc1nc2ncc(CNc3ccc(C(=O)NCCCCCCCCC(=O)NO)cc3)nc2c(=O)[nH]1 | 7.99 | 33% | – | 35% | 6.28 | 5.12 | – |
| Nc1nc2ncc(CNc3ccc(C(=O)NCCCCCCCCCC(=O)NO)cc3)nc2c(=O)[nH]1 | 6.32 | 47% | 40% | 36% | – | – | inhibition (Histone deacetylase 1 [1]): 53% |
| Nc1nc2ncc(CNc3ccc(C(=O)N[C@@H](CCC(=O)NCCCCCCC(=O)NO)C(=O)O)cc3)nc2c(=O)[nH]1 | 6.88 | < 20% | – | < 20% | 5.75 | 5.62 | – |
| Nc1nc2ncc(CNc3ccc(C(=O)N[C@@H](CCC(=O)NCCCCCCCC(=O)Nc4cc(-c5cccs5)ccc4N)C(=O)O)cc3)nc2c(=O)[nH]1 | – | – | – | – | 6.54 | 5.00 | inhibition [6]: < 20% |
| Nc1nc2ncc(CNc3ccc(C(=O)N[C@@H](CCC(=O)NCCCCCCC(=O)Nc4cc(-c5cccs5)ccc4N)C(=O)O)cc3)nc2c(=O)[nH]1 | – | – | < 20% | – | 6.36 | – | inhibition [6]: < 20% |
| Nc1nc2ncc(CNc3ccc(C(=O)N[C@@H](CCC(=O)NCCCCCCCCC(=O)NO)C(=O)O)cc3)nc2c(=O)[nH]1 | 6.75 | – | – | – | 5.56 | 5.81 | – |
